Experiment [1] has as its target T1, Gasdermin-D (Mus musculus) (UniProt Q9D8T2).
T1 sequence (whole entry): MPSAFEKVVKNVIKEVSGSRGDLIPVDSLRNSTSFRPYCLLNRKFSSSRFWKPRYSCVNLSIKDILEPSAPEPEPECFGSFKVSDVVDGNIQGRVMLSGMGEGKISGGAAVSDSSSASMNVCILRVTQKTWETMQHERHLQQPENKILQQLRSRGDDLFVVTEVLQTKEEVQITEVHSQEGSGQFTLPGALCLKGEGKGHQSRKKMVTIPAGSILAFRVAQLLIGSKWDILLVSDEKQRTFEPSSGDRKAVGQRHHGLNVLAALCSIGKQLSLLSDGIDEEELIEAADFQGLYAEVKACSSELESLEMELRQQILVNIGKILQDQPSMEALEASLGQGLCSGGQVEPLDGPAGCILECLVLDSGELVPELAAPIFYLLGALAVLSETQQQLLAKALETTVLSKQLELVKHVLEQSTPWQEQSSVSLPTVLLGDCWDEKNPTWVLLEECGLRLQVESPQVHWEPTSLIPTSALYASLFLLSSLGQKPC
Nature of the experiment: Inhibition of GSDMD cytosol-plasma membrane translocation in LPS-primed immortalized mouse […] cells at 5 uM followed by subsequent nigericin stimulation by immunofluorescence assay. In kind it is cell-based. Particulars: J774.A1. An outline of the steps:
(§1)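 Macrophages were LPS-primed, then stimulated with nigericin, in immortalized and primary cells. Anti-GSDMD immunofluorescence, with line-intensity histograms of cytosol versus plasma-membrane localization. Mean ± SEM, n ≥ 3 independent experiments.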

For experiment [2], the system named is J774.A1. Briefly: Inhibition of pyroptosis cell death in LPS-primed immortalized mouse […] cells assessed as effect on nigericin-induced cell morphological changes by propidium iodide staining based confocal microscopy. The experiment is classed as functional. In a few lines:
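Primary BMDM and J774A.1 cells treated with LPS and nigericin. Swelling, bubble formation and propidium iodide uptake visualized by epifluorescence microscopy.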

Experiment [3] relates to BMDM. Briefly: Inhibition of pyroptosis cell death in LPS-primed C57BL/6 mouse primary BMDM assessed as reduction in nigericin-induced IL-1beta secretion. In kind it is functional, cell-based. In a few lines:
(§2)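 Primary murine macrophages primed with LPS and stimulated with nigericin across a dose range. IL-1β release, LDH release and Alamar blue measured. Means ± SE, ≥3 experimental replicates.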

Experiment [4] deals with J774.A1. Briefly: Inhibition of pyroptosis in LPS-primed immortalized mouse […] cells assessed as reduction in flagellin-induced […] secretion by ELISA. In kind it is functional, cell-based. In a few lines: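 J774A.1 cells stimulated with flagellin or poly(dA:dT). IL-1β release measured by ELISA. Mean ± SEM, n ≥ 3 independent experiments.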
For experiment [5], the system named is BMDM. Nature of the experiment: Inhibition of pyroptosis in LPS-primed C57BL/6 mouse primary BMDM assessed as reduction in nigericin-induced cell death by LDH assay. The experiment is classed as functional, cell-based. An outline of the steps:
as §2

The subject of experiment [6] is J774.A1. Nature of the experiment: Inhibition of pyroptosis in LPS-primed immortalized mouse […] cells assessed as reduction in nigericin-induced IL-beta secretion by imaging analysis. In kind it is functional.
Experiment [7] addresses T2, Caspase-1 (Homo sapiens) (UniProt P29466).
T2 sequence (whole entry): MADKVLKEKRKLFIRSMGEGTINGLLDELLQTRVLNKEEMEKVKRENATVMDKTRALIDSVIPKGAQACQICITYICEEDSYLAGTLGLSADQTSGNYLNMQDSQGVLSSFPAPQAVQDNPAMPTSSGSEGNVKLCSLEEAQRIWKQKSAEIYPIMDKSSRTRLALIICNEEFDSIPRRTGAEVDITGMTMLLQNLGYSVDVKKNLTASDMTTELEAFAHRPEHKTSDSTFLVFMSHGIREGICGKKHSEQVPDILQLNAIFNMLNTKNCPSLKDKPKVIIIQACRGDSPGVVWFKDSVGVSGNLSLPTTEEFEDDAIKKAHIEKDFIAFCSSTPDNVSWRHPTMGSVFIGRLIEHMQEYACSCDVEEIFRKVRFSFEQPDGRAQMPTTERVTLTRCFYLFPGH
Briefly: Inhibition of ASC-mediated caspase-1 cleavage in human THP1 cells transfected with GFP-tagged ASC at 5 uM FACS analysis. The experiment is classed as cell-based. Particulars: THP-1. A general note: A flow cytometer gives signals particle by particle.

Experiment [8] has as its target T3, Caspase-1 (Mus musculus) (UniProt P29452).
T3 sequence (whole entry): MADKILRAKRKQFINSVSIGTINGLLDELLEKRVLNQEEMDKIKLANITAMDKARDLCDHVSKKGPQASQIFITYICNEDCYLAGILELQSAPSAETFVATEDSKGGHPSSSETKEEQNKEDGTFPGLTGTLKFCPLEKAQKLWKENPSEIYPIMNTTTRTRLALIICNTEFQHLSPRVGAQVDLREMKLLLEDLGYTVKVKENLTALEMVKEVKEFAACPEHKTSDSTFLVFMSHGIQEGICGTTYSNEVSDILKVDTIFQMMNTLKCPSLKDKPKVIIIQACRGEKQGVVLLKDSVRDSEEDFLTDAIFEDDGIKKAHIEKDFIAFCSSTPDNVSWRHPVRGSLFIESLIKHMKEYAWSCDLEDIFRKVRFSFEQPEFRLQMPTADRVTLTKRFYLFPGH
Briefly: Inhibition of caspase-1 activity in LPS-primed immortalized mouse […] cells assessed as reduction in nigericin-induced Ac-YVAD-pNA cleavage using Ac-YVAD-pNA as substrate at 5 uM by FAM-FLICA reagent based confocal microscopy. In kind it is cell-based. Particulars: J774.A1. An outline of the steps: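 Nigericin-treated macrophages. Active caspase-1 was detected two ways: in J774A.1 cells stained with the FAM-FLICA probe plus Hoechst, imaged by confocal microscopy and FLICA intensity quantified in ≥20 cells per group; and with the Ac-YVAD-pNA substrate. Mean ± SEM, n ≥ 3.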

The target of experiment [9] is T2, Caspase-1 (Homo sapiens). Briefly: Inhibition of pronase-mediated caspase-1 degradation in HEK293 cell lysate at 5 uM measured after 30 mins by DARTS based Western blot analysis. The experiment is classed as cell-free. An outline of the steps:
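DARTS assay: cell lysates pretreated with compound, then digested with different Pronase concentrations. Caspase-1 stability read by immunoblot against a histone H3 control.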
A general note: In western blotting, separated proteins are transferred to a membrane and probed.

Experiment [10] has as its system BMDM. Briefly: Induction of ROS generation in LPS-primed C57BL/6 mouse primary BMDM assessed as increase in nigericin-induced ROS level at 5 uM by DCFH-DA probe based FACS analysis. The experiment is classed as functional, cell-based. In a few lines: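 Nigericin-stimulated macrophages loaded with DCFH-DA; ROS read as a shift in fluorescence by flow cytometry.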

For experiment [11], the target named is T1, Gasdermin-D (Mus musculus). Briefly: Inhibition of GSDMD cytosol-plasma membrane translocation in LPS-primed C57BL/6 mouse primary BMDM at 5 uM followed by nigericin stimulation by immunofluorescence assay. An outline of the steps:
as §1

A further experiment has as its system Mus musculus. Nature of the experiment: Antiinflammatory activity against LPS-induced sepsis C57BL/6J mouse model assessed as reduction in alveolar epithelial architecture damage at 20 mg/kg, iv administered as single dose for 1 hr prior to LPS challenge and measured after 48 hrs by hematoxylin-eosin staining based inverted microscopy analysis. The experiment is classed as functional, organism-based.

For experiment [12], the target named is T3, Caspase-1 (Mus musculus). Briefly: Inhibition of caspase-1 activity in LPS-primed immortalized mouse […] cells assessed as reduction in nigericin-induced caspase-1 cleavage at 5 uM by Western blot analysis. In kind it is cell-based. As to conditions: J774.A1. In a few lines:
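Western blot of full-length and cleaved caspase-1 and caspase-8 in J774A.1 cells after nigericin, with tubulin as loading control. Bands quantified as bar graphs.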

The subject of the next experiment is THP-1. Nature of the experiment: Inhibition of pyroptosis in LPS-primed human THP1 assessed as reduction in nigericin-induced pyroptotic-pore formation by propidium iodide uptake assay. In kind it is functional, cell-based. An outline of the steps:
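THP-1 cells induced to pyroptosis. Cell death read by LDH release and pore formation by PI uptake. Means ± SE, ≥3 experimental replicates.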

This passage reports inhibition and Activity results from ChEMBL document CHEMBL4619791, “3-Difluoroalkyl Quaternary Oxindoles Inhibit Macrophage Pyroptosis by Blocking Inflammasome Recruitment of Caspase-1” (ACS Med Chem Lett, 2020).

The source made the active and inactive calls. The calls are words filed in the database; no cut-off is given here.

Consider `CCOC(CN1C(=O)C(NC(=O)Nc2ccc(C)cc2)(C(F)(F)C(=O)Nc2ccc(C)cc2)c2ccccc21)OCC` (centres undefined), for which the inhibition result (in [1]; in the experiment with J774.A1 [2]; with J774.A1 [4]; at Caspase-1 (Homo sapiens) [7]; at Caspase-1 (Mus musculus) [8]; on Caspase-1 (Homo sapiens) [9]) was “Active” in each case. In addition, the inhibition entry (in experiment [11]; on Caspase-1 (Mus musculus) [12]; in the experiment with THP-1) was “Active” in each case. Also, the inhibition result in the experiment with BMDM [3] and with BMDM [5] was “Dose-dependent effect” throughout. For the same molecule, the Activity in the experiment on J774.A1 [6] was 92.13 pg/mL. For the same molecule, the result in the experiment on BMDM [10] and in the experiment on Mus musculus was Active.
